Calls of active or inactive are those of the source.
What was measured:
Medulloblastoma cell [1] = experiment: Induction of cell cycle arrest in patient-derived Medulloblastoma cells assessed as accumulation of cells at G1 phase at 300 nM; format: functional, cell-based; details: Homo sapiens
D425 Med [2] = experiment: Antiproliferative activity in human D425 Med cells assessed as inhibition of cell growth at 300 nM by flow cytometry analysis; format: functional, cell-based
In short: (§1)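 ViaCount flow cytometric cell count. Cells seeded in medium, DMSO or drug added 24 h later, cultured a further 48 h. Cells then pelleted, washed, stained with Viacount reagent and counted on a Guava cytometer. Vehicle control DMSO.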

D425 Med [3] = experiment: Inhibition of colony formation in human D425 Med cells at 100 to 300 nM incubated for 8 to 11 days by NBT staining based methyl cellulose colony growth assay; format: functional, cell-based; details: dose 100-300 nM, time 8-11 day
In short: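 500 cells/well suspended in DMEM with methyl cellulose (1.3% final) containing 150 or 300 nM drug or DMSO, plated in triplicate. Colonies formed over 8–11 days, then stained with NBT (1 mg/ml) for 24 h at 37 °C. Colonies of ≥50 cells counted.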

[4] = target: Bromodomain-containing protein 4 (Homo sapiens) (UniProt O60885); details: Daoy, dose 300.0 nM
Daoy [5] = experiment: Downregulation of CRIP1 gene expression in human Daoy cells at 300 nM by GSEA method; format: functional, cell-based
In short: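 Daoy cells treated with DMSO or 300 nM drug. RNA extracted and hybridized to Affymetrix HG-ST2.0 arrays. Analysis in R/Bioconductor with gene set enrichment analysis. Regulated transcripts defined as p < 0.05, FDR < 0.05, fold change < 0.67 (down) or > 1.5 (up).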

[6] = target: Bromodomain-containing protein 4 (Homo sapiens) (UniProt O60885); details: Daoy, dose 300.0 nM; remark: listed apart in the source
D283 Med [7] = experiment: Antiproliferative activity in human D283 Med cells assessed as inhibition of cell growth at 300 nM by flow cytometry analysis; format: functional, cell-based; in short: as §1
D283 Med [8] = experiment: Induction of cell cycle arrest in human D283 Med cells assessed as G2/M phase cells at 300 nM incubated for 48 hrs by flow cytometry analysis (reference value: 55.70 +/- 1.50 %); format: functional
[9] = target: Bromodomain-containing protein 4 (Homo sapiens) (UniProt O60885); details: D283 Med, dose 300.0 nM
Medulloblastoma cell [10] = experiment: Antitumor activity against patient-derived Medulloblastoma cells assessed as BrdU incorporation at 300 nM preincubated with compound for 7 days followed by BrdU addition and measured after 2 days by flow cytometry analysis (reference value: 33.3); format: functional, Homo sapiens; details: time 9 day
Daoy [11] = experiment: Induction of senescence in human Daoy cells assessed as increase in p16 mRNA expression at 300 nM by RT-qPCR analysis; format: functional, cell-based
In short: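 Cells treated with 300 nM drug or DMSO. p16, p21 and p27 mRNA measured by TaqMan qPCR with ΔΔCt quantitation, in triplicate.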

[12] = target: Bromodomain-containing protein 4 (Homo sapiens) (UniProt O60885); details: Daoy, dose 100-300 nM, time 48.0 hrs
Daoy [13] = experiment: Induction of senescence in human Daoy cells assessed as increase in beta-galactosidase level at 75 to 300 nM measured after 7 days by staining based analysis; format: functional, cell-based; details: dose 75-300 nM, time 7.0 day
In short: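 Daoy cells treated with 75 or 300 nM drug or DMSO. Senescence-associated β-galactosidase staining performed after 7 days. Positive cells counted per high power field.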

Daoy [14] = experiment: Antitumor activity against human Daoy cells xenografted in athymic nude mice assessed as reduction in tumor growth at 50 mg/kg, ip administered 5 days a week for 4 weeks and measured after 20 days; format: functional, organism-based; details: time 48.0 day
In short: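 Daoy cells (1.0×10^7 in PBS) injected into the flank of athymic nude mice. Dosing began once tumors were palpable, at a mean of 52 days post inoculation. 50 mg/kg i.p. or DMSO vehicle given 5 days/week for 4 weeks, n=10, with tumors followed a further 20 days. Volume by caliper as π/6 × L × W × H. Body weight recorded 3 times weekly.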

Daoy [15] = experiment: Induction of senescence in human Daoy cells assessed as increase in p21 protein expression at 300 nM by immunoblot analysis; format: functional, cell-based
In short: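 Protein lysates prepared in RIPA buffer with protease inhibitors. Standard western blot with HRP-conjugated secondary antibodies and chemiluminescent detection.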

[16] = target: Bromodomain-containing protein 4 (Homo sapiens) (UniProt O60885); details: Daoy, dose 300.0 nM; remark: listed apart in the source

Cc1sc2c(c1C)C(c1ccc(Cl)cc1)=N[C@@H](CC(=O)OC(C)(C)C)c1nnc(C)n1-2
Activity (Medulloblastoma cell [1]): Active
Activity (D425 Med [2]): Active
inhibition (D425 Med [3]): Active
inhibition [4]: Active
Activity (Daoy [5]): Active
inhibition [6]: Active
Activity (D283 Med [7]): Active
Activity (D283 Med [8]): 53.216%
inhibition [9]: Active
Activity (Medulloblastoma cell [10]): 13.5
Activity (Daoy [11]): Active
inhibition [12]: Dose-Dependent Effect
Activity (Daoy [13]): Active
Activity (Daoy [14]): Active
Activity (Daoy [15]): Active
inhibition [16]: Active

From ChEMBL document CHEMBL5653617, “Inhibition of BRD4 attenuates tumor cell self-renewal and suppresses stem cell signaling in MYC driven medulloblastoma” (Oncotarget, 2014)
